Assay outcomes: PubChem, The Scripps Research Institute Molecular Screening Center
Most compounds without a hit are left out; they make up all but 3.9% or so of the library.
OX1R antag-1: human HCRTR1 antagonism; O43613; CHO/OX1R cells, Fluo-8 calcium fluorescence, orexin A; inhibition, % at 5 µM; 0.43% of 330,000 active; AID 434989;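 active means inhibition above its plate's threshold, mean inhibition of all tested compounds on the plate plus 3 SD, cut at about 37% in these data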;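 further: 0% = orexin A challenge wells and 100% = SB-334867-A antagonist wells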
OX1R antag-2: blocks the human orexin 1 receptor. O43613. OX1R-expressing cells, FRET antagonist read-out. inhibition, % at 6.6 µM. 1.8% of 330,000 active. AID 485270; in the data active means inhibition mostly above about 38%, no sharp cut-off; inactive means mostly below about 40%;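 further: 0% = agonist challenge alone and 100% = reference antagonist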
TAAR1 antagonist: human TAAR1 antagonism | AID 624466 | CHO RD-HGA16 TAAR1, Fluo-8 calcium fluorescence, antagonist | inhibition, % at 3 µM | 1.5% of 360,000 active | Q96RJ0;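 active means inhibition above a per-plate cutoff, the mean inhibition of test compounds on that plate plus 3 SD, cut at about 49% in these data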;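 further: 0% = DMSO plus EC80 beta-PEA response and 100% = DMSO alone without agonist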
Target sequence (Q96RJ0 whole entry, looked up): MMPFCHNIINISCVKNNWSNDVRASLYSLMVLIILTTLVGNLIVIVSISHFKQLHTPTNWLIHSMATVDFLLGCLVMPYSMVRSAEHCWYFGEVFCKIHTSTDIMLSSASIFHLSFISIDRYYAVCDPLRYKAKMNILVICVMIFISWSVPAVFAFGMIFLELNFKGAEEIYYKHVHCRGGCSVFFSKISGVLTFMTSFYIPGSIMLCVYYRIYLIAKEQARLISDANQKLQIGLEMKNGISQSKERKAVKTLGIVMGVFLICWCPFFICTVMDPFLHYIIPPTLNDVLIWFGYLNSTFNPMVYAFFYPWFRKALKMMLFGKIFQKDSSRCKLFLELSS
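Test system: hTAAR1-expressing CHO RD-HGA16 cells, Gα16-coupled; Probe or stimulus: EC80 β-phenethylamine stimulus; Compound dosing: single nominal final test compound concentration of 3 µM; Timing: 140 s kinetic read after compound, 140 s after agonist; Signal: Fluo-8 calcium-sensitive fluorescence; Measure: % inhibition of agonist calcium response; Controls: DMSO and EC80 PEA controls.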
CHO parental Ca: counter-screen for OX1R antagonists: effect in parental CHO cells; parental CHO-K1, ATP-induced calcium, Fluo-8 fluorescence; inhibition, % at 5.6 µM; 0.63% of 330,000 active;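 active means inhibition above that plate's mean sample inhibition plus 3 SD, cut at about 26% in these data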;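 further: 0% = ATP-challenged DMSO wells and 100% = DMSO wells without ATP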
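test system = CHO parental line | reagent = ATP stimulus | measured by = intracellular calcium via Fluo-8 no-wash fluorescent dye | control set = ATP and no-ATP DMSO wells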
TAAR1 ag: agonists of human TAAR1 | CHO RD-HGA16 TAAR1, Fluo-8 calcium fluorescence; vehicle wells 0%, saturating PEA agonist 100% | activation, % at 3 µM | 0.99% of 360,000 active;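 active means activation above the mean activation of all test compounds in the run plus 3 SD, cut at about 38% in these data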
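Benchmarks: low control DMSO, high control PEA (EC100); System: CHO RD-HGA16 cells carrying human TAAR1 plus Gα16; Detection: Fluo-8 fluorescence, 5 s baseline then 140 s kinetic read; Schedule: 17-24 h plating, Fluo-8 75 min 37 °C, 30 min RT; Read-out basis: % activation from peak over basal fluorescence ratio, DMSO-to-PEA scaled.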
Starred values were filed as active, the others as inactive; . = no result shown.

SMILES | OX1R antag-1 | OX1R antag-2 | TAAR1 antagonist | CHO parental Ca | TAAR1 ag
CCCCNC(=O)C(NC(=O)c1ccccc1)C(=O)c1ccccc1 (centres undefined) | . | . | 0 | . | 3
C(=N\Nc1nc2ccccc2s1)/c1ccc2c(c1)OCO2 | 5 | 75* | 1 | -6 | 5
CCN(C[C@H]1N[C@@](Cc2ccccc2)(C(=O)OC)[C@H]2C(=O)N(Cc3ccccc3)C(=O)[C@@H]12)C(=O)Nc1ccc(C(F)(F)F)cc1 | 29 | 37* | 2 | 10 | 7
O=C(CC1CCCC1)N[C@H](C(=O)N1CCC[C@H]1C(=O)NC1CCCC1)c1ccccc1 | . | . | -8 | . | 0
Oc1ccc(Oc2ccc(Oc3ccc(O)cc3)cc2)cc1 | -2 | 24 | 51* | 3 | 8
CCOc1ccc(CSC(=N)N)cc1 | -1 | 5 | -5 | 5 | 12
CCOC(=O)c1c2c(n(Cc3ccccc3)c1C)C(=O)C(=O)c1ccccc1-2 | . | . | 55* | . | 3
O=C(COc1ccccc1)Nc1nc2cc3c(cc2s1)OCO3 | 0 | 18 | -1 | 31* | -1
Cc1ccc(C)c(NS(=O)(=O)c2cc(C(=O)NCC3CCCO3)ccc2C)c1 (centres undefined) | -17 | 6 | -23 | -10 | 2
CCOC(=O)c1nn(-c2ccc(C)cc2)c(=O)c2c(N)scc12 | -17 | 77* | -2 | -18 | 10
Cc1ccc(C(=O)OCC(=O)NC(C)C2CC3CCC2C3)cc1N (centres undefined) | -3 | 10 | 8 | -19 | 5
COc1ccc(C=CC(=O)c2c(OC)cc(OC)c(OC)c2O)cc1 | . | . | 31 | . | 6
Cc1sc2ncnc(NCC3CCCO3)c2c1C (centres undefined) | -12 | 20 | 13 | 1 | 8
CC(=O)N1CCc2cc(S(=O)(=O)NCCC3=CCCCC3)ccc21 | 38 | 42 | 22 | 38* | 13
O=C(Cc1ccc(Cl)cc1)NCCc1c[nH]c2ccccc12 | -15 | 11 | 4 | -8 | 3
COc1ccccc1N(CC(=O)Nc1cc(S(=O)(=O)N(C)C)ccc1C)S(=O)(=O)c1cccs1 | 26 | 34* | 8 | -16 | 2
CC(NCCCOc1cccc2ccccc12)c1ccccc1 (centres undefined) | -17 | -14 | 36 | 6 | 45*
Cc1ccc(NC(=O)Cn2cnc(C(=O)Nc3ccc(C)c(C)c3)n2)cc1C | -1 | 7 | 1 | -5 | 0
CC(=O)Nc1ccc(S(=O)(=O)NC2=C(N3CCN(C)CC3)C(=O)c3ccccc3C2=O)cc1 | -7 | 68* | -11 | -8 | 2
COCC(=O)N(C)C[C@@H]1Oc2cc(-c3ccc(F)cc3)ccc2S(=O)(=O)N([C@H](C)CO)C[C@H]1C | . | . | 11 | . | 8
O=c1oc2ccccc2c(O)c1/C=C1\C=Nc2ccccc21 | -19 | 73* | -7 | 8 | 15
COc1ccc2nc(C(F)(F)C(F)(F)F)c(C#N)c(N)c2c1 | 6 | 3 | 5 | -4 | 42*
Cc1cc(C(=O)NC2CC(C)(C)Cc3c2cnn3-c2ccccc2C)c(C)o1 (centres undefined) | -38 | 71* | -7 | -17 | -2
CCOC(=O)[C@]12CCCC=C1N(Cc1ccccc1)C(=O)[C@H](CC(=O)NCC1CCCCC1)C2 | . | . | 1 | . | -1
COc1ccc(-c2c(C#N)c(N)nc3c2CCC3)cc1 | -24 | 44 | 23 | 7 | 7
SMILES | OX1R antag-1 | OX1R antag-2 | TAAR1 antagonist | CHO parental Ca | TAAR1 ag
COc1ccc(N(C)C(=O)CCS(=O)(=O)c2cccc3nonc23)c(OC)c1 | -20 | 61* | 8 | 1 | 0
COc1ccc(CNC(=O)CCS(=O)(=O)c2ccc3nc(C)sc3c2)cc1 | . | . | -19 | . | 1
CCCNC(=O)C1(C)CCCN(C(=O)c2ccccc2F)C1 (centres undefined) | . | . | -17 | . | 1
O=C(/C=C/c1ccccc1[N+](=O)[O-])NCc1cccnc1 | -12 | 61* | -17 | -4 | 6
CC(=O)N/C(=C/c1ccc([N+](=O)[O-])cc1)C(=O)O | -8 | 33 | 7 | -6 | 1
O=[N+]([O-])c1cc2c(ccc3occc32)o1 | . | . | 2 | . | -2
COc1ccc(CCN2C(=O)CSC2=Nc2ccc(C(C)C)cc2)cc1OC | 20 | 4 | 46 | 29* | 22
CCC1Sc2ccc(S(=O)(=O)CCC(=O)Nc3cccc(Br)c3)cc2NC1=O (centres undefined) | -14 | 6 | 49* | -28 | 7
CC1CCCC(NC(=O)COC(=O)c2cc3ccccc3oc2=O)C1C (centres undefined) | -20 | 8 | -21 | -16 | 1
COc1ccc(CNCc2cc3c(cc2[N+](=O)[O-])OCO3)cc1 | -14 | 44* | -11 | -18 | 0
CN(CC(=O)Nc1ccncc1)S(=O)(=O)c1ccc(Br)cc1 | -1 | 11 | 5 | -7 | 5
O=C(NCCN1C(=O)S/C(=C\c2cccs2)C1=O)c1ccco1 | -22 | 44 | -14 | -30 | 0
COc1ccc(C)cc1NC(=O)C1CCCCN1S(=O)(=O)c1ccccc1 (centres undefined) | 35 | 66* | 3 | -28 | 22
O=c1ccn([C@@H]2O[C@H](CNCC3=Cc4cc(O)ccc4OC3)[C@@H](O)[C@H]2O)c(=O)[nH]1 | . | . | -14 | . | 7
O=C(CCNS(=O)(=O)c1cccs1)NC1CCN(Cc2ccccc2)CC1 | -16 | 1 | -1 | -8 | 6
CC(=O)Nc1ccc(S[C@@H](CCN2CC[C@H](C(C)(C)C)CCC2=O)c2ccccc2)cc1 | -15 | 10 | 49* | -22 | 17
CCOc1c(Br)cc(C2NS(=O)(=O)N=C3CCCCCN32)cc1OC (centres undefined) | -18 | 7 | -11 | -17 | 8
COc1ccc(C(=O)C2CCCN(S(=O)(=O)c3ccc(C(C)=O)cc3)C2)c(C)c1 (centres undefined) | 31 | 21 | 47 | 10 | 10
CC(C)(C)OC(=O)[C@H](Cc1ccccc1)NC(=O)c1nc[nH]c1C(=O)NCCCCCN | 2 | 29 | 5 | -3 | 12
Cc1cc(/C=C2\C(=N)N3C(SCc4ccccc4)=NSC3=NC2=O)c(C)n1Cc1ccccc1 | -5 | 6 | 6 | -2 | 6
NC(=O)c1c(NC(=O)c2ccc(F)cc2)sc2c1CCC2 | -4 | 51* | 11 | -21 | 0
N#Cc1cccnc1N1CCN(C(=O)c2cccc3c2C(=O)c2ccc(-c4ccc(Cl)c(C(F)(F)F)c4)cc2S3(=O)=O)CC1 | -8 | 9 | . | -23 | .
Cc1ccc([C@@H]2C[C@H]3[C@@H](CN2S(=O)(=O)c2ccc(C)cc2)C(=O)C[C@@H](c2ccc(Cl)cc2)N3S(=O)(=O)c2ccccc2C)cc1 | . | . | -3 | . | 2
Cc1ccc(S(=O)(=O)N(C)C[C@@H]2Oc3ncc(Br)cc3C(=O)N([C@H](C)CO)C[C@@H]2C)cc1 | . | . | -9 | . | 4
O=C1C=C(Nc2ccc(F)cc2)c2ccccc2C1=O | -9 | 50* | -1 | -3 | 4
N#Cc1c(-c2ccccc2)cc(-c2ccc3c(c2)OCO3)[nH]c1=O | -14 | 9 | -23 | -11 | -1
CCOc1cc(NCc2ccccc2)c2ncn(C(C)C)c2c1 | -50 | 25 | -6 | -34 | 44*
COc1cccc(C(O)c2ncc(-c3cccc(C(F)(F)F)c3)[nH]2)c1 (centres undefined) | . | . | -9 | . | 7
Cc1ccc(S(=O)(=O)CCc2nnc(N)s2)cc1C | 1 | 18 | 2 | 38* | 7
